Results taken from ChEMBL document CHEMBL1165879, “Benzimidazole derivatives related to 2,3-acrylonitriles, benzimidazo[1,2-a]quinolines and fluorenes: synthesis, antitumor evaluation in vitro and crystal structure determination” (Eur J Med Chem, 2010).

Columns and labels:
[1] = tested on: HeLa; test: Cytotoxicity against human HeLa cells after 72 hrs by MTT assay; assay type: functional, cell-based
In short: (§1)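 Cells grown with FBS, 2 mM L-glutamine, penicillin and streptomycin at 37 °C, 5% CO2, humidified. Seeded in 96-well plates on day 0 at densities set by population doubling time. Five 10-fold dilutions (10^-8 to 10^-4 mol/L), freshly prepared, then 72 h exposure, modified NCI DTP method. Three individual experiments. IC50 from dose-response curves by linear regression.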

[2] = tested on: SW-620; test: Cytotoxicity against human SW620 cells after 72 hrs by MTT assay; assay type: functional, cell-based; details: SW-620, 72 h; in short: as §1
[3] = tested on: NCI-H460; test: Cytotoxicity against human H460 cells after 72 hrs by MTT assay; assay type: functional, cell-based; details: NCI-H460, 72 h; in short: as §1
[4] = tested on: MIA PaCa-2; test: Cytotoxicity against human MIAPaCa2 cells after 72 hrs by MTT assay; assay type: functional, cell-based; details: MIA PaCa-2, 72 h; in short: as §1
[5] = tested on: MCF7; test: Cytotoxicity against human MCF7 cells after 72 hrs by MTT assay; assay type: functional, cell-based; details: MCF7, 72 h; in short: as §1
[6] = tested on: Calf thymus DNA; test: Binding affinity to calf thymus DNA assessed as change in melting temperature at compound/polynucleotide ratio 3 in sodium cacodylate buffer at pH 7; assay type: nucleic-acid assay; details: Bos taurus; in the assay text read “compound/polynucleotide ratio 0.3” for “compound/polynucleotide ratio 3”
In short: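 Thermal melting of ct-DNA, alone and with compound, in sodium cacodylate buffer pH 7.0, I = 0.05 mol dm^-3, DMSO under 1%. Absorbance at 260 nm followed against temperature, heated at 1 °C per minute. Ligand absorbance subtracted and scale normalized. Tm taken as transition midpoint, from the first-derivative maximum or graphically by tangent.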

[7] = tested on: Calf thymus DNA; test: Binding affinity to calf thymus DNA assessed as change in melting temperature at compound/polynucleotide ratio 0.3 in sodium cacodylate buffer at pH 7; details: Bos taurus

| ΔTm [6] | ΔTm [7] | Compound | IC50 [1] | IC50 [2] | IC50 [3] | IC50 [4] | IC50 [5] |
| --- | --- | --- | --- | --- | --- | --- | --- |
|  |  | CC(=O)Nc1ccc2cc(C#N)c3nc4ccccc4n3c2c1 | 2 µM | 5 µM | 90 µM | 2 µM | 5 µM |
|  |  | N#Cc1cc2ccncc2n2c1nc1ccccc12 | 45 µM | 30 µM | 57 µM | 32 µM | 67 µM |
| 4.4 °C |  | N#Cc1cc2ccc(F)cc2n2c1nc1ccccc12 | 29 µM | 22 µM | 26 µM | 28 µM | 50 µM |
|  |  | CN(C)c1ccc(/C=C(\C#N)c2nc3ccccc3[nH]2)cc1 | > 50 µM | > 50 µM | > 50 µM | 26 µM | 4 µM |
|  |  | COc1cccc2c1C(=O)c1c(O)c3c(c(O)c1C2=O)C[C@@](O)(C(=O)CO)C[C@@H]3O[C@H]1C[C@H](N)[C@H](O)[C@H](C)O1 [DOXORUBICIN] |  |  |  | 0.01 µM | 0.04 µM |
|  |  | N#C/C(=C\c1ccc(Br)cc1)c1nc2ccccc2[nH]1 | 9 µM | > 50 µM | > 50 µM | 46 µM | 19 µM |
| 2.9 °C |  | Cc1ccc(/C=C(\C#N)c2nc3ccccc3[nH]2)cc1 | 20 µM | 87 µM | 81 µM | 32 µM | 8 µM |
| 2.4 °C |  | Cn1ccc2cc(C#N)c3nc4ccccc4n3c21 | 0.7 µM | 25 µM | 22 µM | 4 µM | 11 µM |
|  | 3 °C | COc1ccc(OC)c(/C=C(\C#N)c2nc3ccccc3[nH]2)c1 | 1 µM | 23 µM | 27 µM | 0.8 µM | 12 µM |
|  |  | N#C/C(=C\c1ccco1)c1nc2ccccc2[nH]1 | 25 µM | > 50 µM | > 50 µM | 28 µM | 17 µM |
|  |  | N#Cc1cc2ccsc2n2c1nc1ccccc12 | 19 µM | 16 µM | 30 µM | 28 µM | 31 µM |
|  |  | N#C/C(=C\c1ccncc1)c1nc2ccccc2[nH]1 | 21 µM | 42 µM | 78 µM | 57 µM | 9 µM |
|  |  | N#Cc1cc2ccc(Br)cc2n2c1nc1ccccc12 | 20 µM | 13 µM | 37 µM | > 50 µM | 37 µM |
|  |  | N#Cc1ccc2cc(C#N)c3nc4ccccc4n3c2c1 | 16 µM | 14 µM | 23 µM | > 50 µM | > 50 µM |
|  |  | N#C/C(=C\c1cccs1)c1nc2ccccc2[nH]1 | 8 µM | 48 µM | > 50 µM | > 50 µM | 30 µM |
|  | 3 °C | N#C/C(=C\c1ccc(F)cc1)c1nc2ccccc2[nH]1 | 15 µM | 59 µM | 43 µM | 18 µM | 14 µM |
| 4.8 °C |  | Cc1ccc2cc(C#N)c3nc4ccccc4n3c2c1 | > 100 µM | > 100 µM | > 100 µM | > 100 µM | 70 µM |
|  |  | CCN(CC)c1ccc(/C=C(\C#N)c2nc3ccccc3[nH]2)c(O)c1 | 3 µM | 10 µM | 11 µM | 3 µM | 2 µM |
| 0.4 °C |  | Cn1cccc1/C=C(\C#N)c1nc2ccccc2[nH]1 | 0.8 µM | 30 µM | 26 µM | 4 µM | 13 µM |
| 4.2 °C |  | COc1ccc(OC)c2c1cc(C#N)c1nc3ccccc3n12 | 5 µM | 6 µM | 14 µM | 23 µM | 31 µM |
|  |  | N#C/C(=C\c1cnc[nH]1)c1nc2ccccc2[nH]1 | 40 µM | 70 µM | > 100 µM | 30 µM | 92 µM |
|  |  | CC(=O)Nc1ccc(/C=C(\C#N)c2nc3ccccc3[nH]2)cc1 | 3 µM | > 100 µM | > 100 µM | 48 µM | 4 µM |
